Columns and labels:
[1] = target: Serine/threonine-protein kinase PLK1 (Homo sapiens) (UniProt P53350); assay: Binding affinity to wild-type human partial length PLK1 (A33 to F325 residues) expressed in mammalian expression system assessed as residual binding level at 1 uM by Kinomescan method relative to control
[2] = system: Receptor-type tyrosine-protein kinase FLT3 (Homo sapiens), P36888 [UNDEFINED MUTATION]; assay: Binding affinity to human partial length FLT3 ITD/F691L double mutant expressed in bacterial expression system assessed as residual binding level at 1 uM by Kinomescan method relative to control
Method in brief: (§1)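 Kinome-wide selectivity panel run by the KINOMEscan method, with the test compound at a single concentration of 1 μM. Wild-type and mutant kinases were profiled in the same screen.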

[3] = target: Serine/threonine-protein kinase WNK3 (Homo sapiens) (UniProt Q9BYP7); assay: Binding affinity to wild-type human partial length WNK3 (M1 to D434 residues) expressed in mammalian expression system assessed as residual binding level at 1 uM by Kinomescan method relative to control
[4] = Inhibition of EGFR/ALK L1152R mutant in human DFCI076 cells assessed as reduction in cell viability after 72 hrs by MTS assay; format: cell-based
[5] = target: Cyclin-dependent kinase-like 1 (Homo sapiens) (UniProt Q00532); assay: Binding affinity to wild-type human full length CDKL1 (M1 to I358 residues) expressed in mammalian expression system assessed as residual binding level at 1 uM by Kinomescan method relative to control
[6] = target: Serine/threonine-protein kinase tousled-like 2 (Homo sapiens) (UniProt Q86UE8); assay: Binding affinity to wild-type human partial length TLK2 (E424 to N749 residues) expressed in bacterial expression system assessed as residual binding level at 1 uM by Kinomescan method relative to control
[7] = target: Serine/threonine-protein kinase TNNI3K (Homo sapiens) (UniProt Q59H18); assay: Binding affinity to wild-type human full length TNNI3K (M1 to S835 residues) expressed in bacterial expression system assessed as residual binding level at 1 uM by Kinomescan method relative to control
[8] = target: STE20-like serine/threonine-protein kinase (Homo sapiens, UniProt Q9H2G2); assay: Binding affinity to wild-type human partial length SLK (S14 to A307 residues) expressed in bacterial expression system assessed as residual binding level at 1 uM by Kinomescan method relative to control
Chain of STE20-like serine/threonine-protein kinase (Q9H2G2 whole entry, looked up, the tested form may be a part, canonical isoform): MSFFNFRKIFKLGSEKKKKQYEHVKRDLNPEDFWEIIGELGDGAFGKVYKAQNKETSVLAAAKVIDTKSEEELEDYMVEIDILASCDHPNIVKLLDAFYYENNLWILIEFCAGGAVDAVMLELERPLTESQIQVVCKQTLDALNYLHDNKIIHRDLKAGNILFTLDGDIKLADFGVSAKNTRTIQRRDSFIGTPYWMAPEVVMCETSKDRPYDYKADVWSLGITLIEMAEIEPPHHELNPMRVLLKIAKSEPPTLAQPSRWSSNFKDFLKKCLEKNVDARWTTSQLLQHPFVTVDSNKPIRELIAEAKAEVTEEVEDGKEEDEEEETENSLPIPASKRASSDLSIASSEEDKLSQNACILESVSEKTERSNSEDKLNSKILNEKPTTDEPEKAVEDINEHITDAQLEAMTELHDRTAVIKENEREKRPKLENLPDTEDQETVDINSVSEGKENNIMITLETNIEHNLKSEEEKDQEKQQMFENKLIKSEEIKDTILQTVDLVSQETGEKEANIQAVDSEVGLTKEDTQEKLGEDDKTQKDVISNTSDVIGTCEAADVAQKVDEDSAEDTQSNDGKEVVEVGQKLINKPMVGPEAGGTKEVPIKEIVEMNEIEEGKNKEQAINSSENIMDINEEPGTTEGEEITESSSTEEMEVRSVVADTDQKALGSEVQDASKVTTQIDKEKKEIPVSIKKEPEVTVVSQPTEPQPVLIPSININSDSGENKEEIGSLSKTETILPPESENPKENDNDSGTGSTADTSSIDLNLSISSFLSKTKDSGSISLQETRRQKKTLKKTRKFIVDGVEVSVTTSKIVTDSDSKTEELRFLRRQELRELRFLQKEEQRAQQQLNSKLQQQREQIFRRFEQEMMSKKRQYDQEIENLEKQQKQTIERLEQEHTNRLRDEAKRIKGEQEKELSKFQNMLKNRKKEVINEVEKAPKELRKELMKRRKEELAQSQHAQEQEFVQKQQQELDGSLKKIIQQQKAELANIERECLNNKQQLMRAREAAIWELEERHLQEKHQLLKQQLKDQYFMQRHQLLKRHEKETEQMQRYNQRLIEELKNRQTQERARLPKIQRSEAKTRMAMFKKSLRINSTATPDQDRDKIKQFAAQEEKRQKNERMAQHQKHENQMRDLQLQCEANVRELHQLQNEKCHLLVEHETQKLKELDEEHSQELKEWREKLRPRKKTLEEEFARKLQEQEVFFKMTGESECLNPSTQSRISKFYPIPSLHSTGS

[9] = system: Phosphatidylinositol 4,5-bisphosphate 3-kinase catalytic subunit alpha isoform (Homo sapiens), P42336 [E545K]; assay: Binding affinity to human partial length PIK3CA E545K mutant (R108 to N1068 residues) expressed in mammalian expression system assessed as residual binding level at 1 uM by Kinomescan method relative to control
Chain of Phosphatidylinositol 4,5-bisphosphate 3-kinase catalytic subunit alpha isoform (Homo sapiens), P42336 [E545K] (P42336 whole entry E545K, the tested form may be a part, canonical isoform): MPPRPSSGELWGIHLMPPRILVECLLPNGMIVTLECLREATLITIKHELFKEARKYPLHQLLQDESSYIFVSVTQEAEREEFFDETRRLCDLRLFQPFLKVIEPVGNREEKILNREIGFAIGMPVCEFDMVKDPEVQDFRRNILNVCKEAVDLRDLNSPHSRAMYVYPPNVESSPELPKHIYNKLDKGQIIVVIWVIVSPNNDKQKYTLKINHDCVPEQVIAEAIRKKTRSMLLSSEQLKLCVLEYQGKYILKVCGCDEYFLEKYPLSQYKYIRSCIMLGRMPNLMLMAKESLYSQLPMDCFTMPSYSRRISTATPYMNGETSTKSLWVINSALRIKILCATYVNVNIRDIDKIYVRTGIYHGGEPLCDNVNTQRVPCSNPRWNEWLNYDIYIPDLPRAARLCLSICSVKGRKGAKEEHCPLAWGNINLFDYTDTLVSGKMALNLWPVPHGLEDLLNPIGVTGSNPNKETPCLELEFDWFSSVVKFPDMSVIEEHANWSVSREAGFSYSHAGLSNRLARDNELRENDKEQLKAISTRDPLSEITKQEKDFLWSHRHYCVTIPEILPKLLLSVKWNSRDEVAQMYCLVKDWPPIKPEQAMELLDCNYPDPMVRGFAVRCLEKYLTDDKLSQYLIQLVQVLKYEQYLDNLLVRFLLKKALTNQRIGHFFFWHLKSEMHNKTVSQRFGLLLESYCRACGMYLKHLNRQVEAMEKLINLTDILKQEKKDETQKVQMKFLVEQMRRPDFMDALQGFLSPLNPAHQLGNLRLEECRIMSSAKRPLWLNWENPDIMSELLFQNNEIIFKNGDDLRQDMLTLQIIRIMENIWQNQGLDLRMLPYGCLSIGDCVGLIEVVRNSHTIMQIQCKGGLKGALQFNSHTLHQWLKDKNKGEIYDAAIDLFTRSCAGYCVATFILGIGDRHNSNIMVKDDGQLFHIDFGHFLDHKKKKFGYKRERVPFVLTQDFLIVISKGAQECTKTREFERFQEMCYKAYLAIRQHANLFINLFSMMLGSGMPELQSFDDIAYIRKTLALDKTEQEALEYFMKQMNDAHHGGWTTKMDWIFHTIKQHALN

[10] = target: Serine/threonine-protein kinase TBK1 (Homo sapiens) (UniProt Q9UHD2); assay: Binding affinity to wild-type human full length TBK1 (M1 to L729 residues) expressed in mammalian expression system assessed as residual binding level at 1 uM by Kinomescan method relative to control
Chain of Serine/threonine-protein kinase TBK1 (Homo sapiens) (Q9UHD2 whole entry, the tested form may be a part): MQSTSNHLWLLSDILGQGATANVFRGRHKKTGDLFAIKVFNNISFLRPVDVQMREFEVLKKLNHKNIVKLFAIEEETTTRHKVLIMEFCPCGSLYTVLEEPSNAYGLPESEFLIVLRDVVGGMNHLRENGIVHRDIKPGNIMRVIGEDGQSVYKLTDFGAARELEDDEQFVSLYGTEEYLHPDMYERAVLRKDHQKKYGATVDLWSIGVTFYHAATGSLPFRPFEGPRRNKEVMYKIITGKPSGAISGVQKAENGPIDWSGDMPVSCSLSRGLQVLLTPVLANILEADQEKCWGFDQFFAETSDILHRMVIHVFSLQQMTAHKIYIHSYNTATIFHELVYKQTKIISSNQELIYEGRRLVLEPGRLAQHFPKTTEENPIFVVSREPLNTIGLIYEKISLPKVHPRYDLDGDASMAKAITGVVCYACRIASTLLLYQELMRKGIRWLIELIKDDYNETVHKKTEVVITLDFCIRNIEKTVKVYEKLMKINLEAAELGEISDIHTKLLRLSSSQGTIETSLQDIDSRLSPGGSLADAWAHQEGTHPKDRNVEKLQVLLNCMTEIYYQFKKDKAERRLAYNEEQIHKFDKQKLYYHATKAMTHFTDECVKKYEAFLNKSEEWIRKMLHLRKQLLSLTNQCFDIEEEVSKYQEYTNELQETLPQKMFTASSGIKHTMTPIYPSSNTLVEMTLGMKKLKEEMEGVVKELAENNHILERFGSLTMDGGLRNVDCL

[11] = target: Tyrosine-protein kinase JAK1 (Homo sapiens) (UniProt P23458); assay: Binding affinity to wild-type human partial length JAK1 JH2 pseudokinase domain (R537 to D855 residues) expressed in mammalian expression system assessed as residual binding level at 1 uM by Kinomescan method relative to control
[12] = target: Dual specificity mitogen-activated protein kinase kinase 3 (Homo sapiens) (UniProt P46734); assay: Binding affinity to wild-type human full length MEK3 (M1 to S318 residues) expressed in mammalian expression system assessed as residual binding level at 1 uM by Kinomescan method relative to control
Method in brief: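 Single-point kinome-wide KINOMEscan binding panel, test compound at 1 μM, run by the provider's standard protocol.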

[13] = target: Serine/threonine-protein kinase Chk1 (Homo sapiens) (UniProt O14757); assay: Binding affinity to wild-type human partial length CHEK1 (M1 to G289 residues) expressed in bacterial expression system assessed as residual binding level at 1 uM by Kinomescan method relative to control
[14] = target: Vascular endothelial growth factor receptor 1 (Homo sapiens) (UniProt P17948); assay: Binding affinity to wild-type human partial length FLT1 (R781 to F1239 residues) expressed in bacterial expression system assessed as residual binding level at 1 uM by Kinomescan method relative to control
[15] = target: Protein kinase C iota type (Homo sapiens) (UniProt P41743); assay: Binding affinity to wild-type human partial length PRKCI (H215 to V587 residues) expressed in mammalian expression system assessed as residual binding level at 1 uM by Kinomescan method relative to control
[16] = target: Tyrosine-protein kinase ABL1 (Homo sapiens) (UniProt P00519); assay: Binding affinity to wild-type human non-phosphorylated ABL1 (S229 to K512 residues) expressed in mammalian expression system assessed as residual binding level at 1 uM by Kinomescan method relative to control
[17] = target: Mitogen-activated protein kinase kinase kinase 15 (Homo sapiens) (UniProt Q6ZN16); assay: Binding affinity to wild-type human partial length MAP3K15 (T625 to L932 residues) expressed in mammalian expression system assessed as residual binding level at 1 uM by Kinomescan method relative to control
Chain of Mitogen-activated protein kinase kinase kinase 15 (Homo sapiens) (Q6ZN16 whole entry, the tested form may be a part): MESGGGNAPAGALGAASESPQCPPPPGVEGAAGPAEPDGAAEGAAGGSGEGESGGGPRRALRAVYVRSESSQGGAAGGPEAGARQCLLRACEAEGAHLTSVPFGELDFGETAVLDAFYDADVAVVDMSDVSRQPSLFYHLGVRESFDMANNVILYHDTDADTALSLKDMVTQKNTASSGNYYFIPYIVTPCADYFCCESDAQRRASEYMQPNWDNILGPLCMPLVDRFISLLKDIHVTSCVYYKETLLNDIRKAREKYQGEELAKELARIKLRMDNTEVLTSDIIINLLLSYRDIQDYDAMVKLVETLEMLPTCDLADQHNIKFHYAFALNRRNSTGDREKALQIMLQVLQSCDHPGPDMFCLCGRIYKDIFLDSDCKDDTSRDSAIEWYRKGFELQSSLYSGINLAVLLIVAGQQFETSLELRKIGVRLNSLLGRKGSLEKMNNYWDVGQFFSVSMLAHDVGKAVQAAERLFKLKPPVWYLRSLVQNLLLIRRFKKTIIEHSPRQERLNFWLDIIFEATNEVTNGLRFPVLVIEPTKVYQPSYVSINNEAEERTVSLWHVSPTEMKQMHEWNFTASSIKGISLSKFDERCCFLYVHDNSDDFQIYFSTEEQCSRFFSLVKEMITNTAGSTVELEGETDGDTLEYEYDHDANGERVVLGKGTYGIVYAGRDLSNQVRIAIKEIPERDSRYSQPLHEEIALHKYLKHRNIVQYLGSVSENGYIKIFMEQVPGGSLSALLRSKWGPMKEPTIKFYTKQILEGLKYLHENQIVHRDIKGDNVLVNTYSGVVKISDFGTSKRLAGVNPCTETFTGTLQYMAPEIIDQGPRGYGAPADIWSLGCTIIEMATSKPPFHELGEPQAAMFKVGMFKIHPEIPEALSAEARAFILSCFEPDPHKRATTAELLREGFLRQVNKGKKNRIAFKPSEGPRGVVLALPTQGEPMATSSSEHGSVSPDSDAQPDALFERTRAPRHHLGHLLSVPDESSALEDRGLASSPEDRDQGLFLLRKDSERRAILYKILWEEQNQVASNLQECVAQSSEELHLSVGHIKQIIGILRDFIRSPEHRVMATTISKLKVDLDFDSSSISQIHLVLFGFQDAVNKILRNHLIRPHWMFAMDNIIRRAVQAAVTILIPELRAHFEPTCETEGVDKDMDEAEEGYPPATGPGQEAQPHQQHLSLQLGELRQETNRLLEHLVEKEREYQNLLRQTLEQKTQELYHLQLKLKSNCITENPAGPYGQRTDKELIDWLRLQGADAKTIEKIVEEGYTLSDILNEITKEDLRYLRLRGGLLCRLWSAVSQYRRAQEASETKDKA

[18] = target: Mast/stem cell growth factor receptor Kit (Homo sapiens) (UniProt P10721); assay: Binding affinity to wild-type human partial length KIT (I571 to D952 residues) expressed in bacterial expression system assessed as residual binding level at 1 uM by Kinomescan method relative to control
[19] = target: Angiopoietin-1 receptor (Homo sapiens) (UniProt Q02763); assay: Binding affinity to wild-type human partial length TIE2 (N804 to T1112 residues) expressed in bacterial expression system assessed as residual binding level at 1 uM by Kinomescan method relative to control
[20] = target: Cyclin-dependent kinase 2 (Homo sapiens) (UniProt P24941); assay: Binding affinity to wild-type human full length CDK2 (M1 to L298 residues) expressed in bacterial expression system assessed as residual binding level at 1 uM by Kinomescan method relative to control
[21] = target: Receptor tyrosine-protein kinase erbB-4 (Homo sapiens, UniProt Q15303); assay: Binding affinity to wild-type human partial length ERBB4 (L690 to K994 residues) expressed in bacterial expression system assessed as residual binding level at 1 uM by Kinomescan method relative to control
[22] = system: Epidermal growth factor receptor (Homo sapiens), P00533 [UNDEFINED MUTATION]; assay: Binding affinity to human partial length EGFR S752-I759del mutant expressed in bacterial expression system assessed as residual binding level at 1 uM by Kinomescan method relative to control; method in brief: as §1
[23] = target: Insulin-like growth factor 1 receptor (Homo sapiens) (UniProt P08069); assay: Binding affinity to wild-type human partial length IGF1R (L972 to D1294 residues) expressed in bacterial expression system assessed as residual binding level at 1 uM by Kinomescan method relative to control
[24] = target: Tyrosine-protein kinase FRK (Homo sapiens) (UniProt P42685); assay: Binding affinity to wild-type human partial length FRK (A215 to F503 residues) expressed in bacterial expression system assessed as residual binding level at 1 uM by Kinomescan method relative to control

Chain of Serine/threonine-protein kinase PLK1 (Homo sapiens) (P53350 whole entry, the tested form may be a part): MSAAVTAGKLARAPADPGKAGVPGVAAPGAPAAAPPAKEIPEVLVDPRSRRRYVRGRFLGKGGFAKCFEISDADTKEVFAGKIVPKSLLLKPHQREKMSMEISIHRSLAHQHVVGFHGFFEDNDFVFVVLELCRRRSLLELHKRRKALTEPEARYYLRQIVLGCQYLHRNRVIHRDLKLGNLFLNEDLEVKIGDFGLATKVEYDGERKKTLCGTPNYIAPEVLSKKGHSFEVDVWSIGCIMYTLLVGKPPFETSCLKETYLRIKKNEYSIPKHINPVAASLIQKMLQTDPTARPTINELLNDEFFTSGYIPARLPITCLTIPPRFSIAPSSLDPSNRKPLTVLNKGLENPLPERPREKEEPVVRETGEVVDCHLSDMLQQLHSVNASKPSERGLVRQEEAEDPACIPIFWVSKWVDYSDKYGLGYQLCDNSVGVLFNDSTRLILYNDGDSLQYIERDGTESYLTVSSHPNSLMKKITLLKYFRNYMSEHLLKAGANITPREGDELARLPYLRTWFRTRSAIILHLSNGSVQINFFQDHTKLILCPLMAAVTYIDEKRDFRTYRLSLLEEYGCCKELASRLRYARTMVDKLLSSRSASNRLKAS

Structure (SMILES): C=CC(=O)Nc1cc(Nc2ncc(Cl)c(Nc3ccccc3S(=O)(=O)C(C)C)n2)c(OC)cc1N(C)CCN(C)C
- Activity [1]: 83%
- Activity [2]: 3.6%
- Activity [3]: 100%
- EC50 [4]: 820 nM
- Activity [5]: 58%
- Activity [6]: 93%
- Activity [7]: 100%
- Activity [8]: 0%
- Activity [9]: 54%
- Activity [10]: 21%
- Activity [11]: 63%
- Activity [12]: 52%
- Activity [13]: 99%
- Activity [14]: 47%
- Activity [15]: 73%
- Activity [16]: 8.4%
- Activity [17]: 45%
- Activity [18]: 39%
- Activity [19]: 20%
- Activity [20]: 83%
- Activity [21]: 0%
- Activity [22]: 2.4%
- Activity [23]: 0.55%
- Activity [24]: 5.9%

Source: ChEMBL document CHEMBL4382192, “Discovery of a potent dual ALK and EGFR T790M inhibitor” (Eur J Med Chem, 2017)
